Assay results as given in article PMC6571994 (The Journal of General Physiology, 2019).
Entries after “also recorded” stand apart in the source; their conditions may differ. Where two headings read alike, the source gives them in different places.

Assays:
[1] = system: purified iNicSnFR3a; experiment: Fluorescence dose–response relations of purified iNicSnFR3a; assay type: biochemical; settings: for sensitivity of iNicSnFR3a and iNicSnFR3b to other α4β2 agonists: unpublished data; for ΔFmax/F0: excitation 485 nm, 3× PBS, 25°C
[2] = system: T. sp X513 OpuBC homologue; experiment: Isothermal titration calorimetry with purified PBPs; assay type: binding, Thermoanaerobacter sp X513
[3] = system: iNicSnFR3a_PM expressed in HeLa cells; experiment: Time-resolved fluorescence, iNicSnFR3a_PM in transfected HeLa cells; assay type: cell-based, human; settings: Fig. 5 E; normalized to nicotine (100 µM)
[4] = system: iNicSnFR3a_ER expressed in HeLa cells; experiment: Time-resolved fluorescence, iNicSnFR3a_ER in transfected HeLa cells; assay type: cell-based, human; settings: Fig. 5 E; normalized to nicotine (100 µM)
[5] = system: iNicSnFR3a; experiment: Stopped-flow kinetics of ligand binding to iNicSnFR3a
[6] = molecular target: purified iNicSnFR3a; experiment: Isothermal titration calorimetry with purified iNicSnFR3a; assay type: binding; settings: PBS, 25°C
Summary of the method: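 Calorimetric titration: 100 µM protein in the cell titrated with 1 mM test ligand in PBS at 25°C. Binding isotherm yields equilibrium dissociation constant and stoichiometry (moles ligand per mole protein).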

[7] = system: iNicSnFR3 biosensors targeted to the ER; assay type: cell-based
[8] = system: iNicSnFR1; settings: read-out: apparent nicotine EC50
[9] = system: iNiSnFR3a_Y357A_PM in HeLa cells; settings: concentrations ≤300 µM
[10] = system: AAV_iNicSnFR3b_ER in cultured mouse hippocampal neurons
[11] = system: iNicSnFR3a_ER in human dopaminergic neurons
[12] = system: _ER constructs in HeLa cells and hippocampal neurons; settings: applied [nicotine] ≤ 5 µM; mean ± SEM, n = 8 cells
[13] = system: _PM constructs in HeLa cells and hippocampal neurons; settings: applied [nicotine] ≤ 5 µM; mean ± SEM, n = 8 cells
[14] = cited from earlier work; for pKa: no reference printed; for logD7.4: ref Smith et al., 2012
[15] = cited from earlier work
[16] = system: AAV2/1.syn1.iNicSnFR3b_ER in cultured hippocampal neurons; experiment: Time-resolved fluorescence, iNicSnFR3b_ER in cultured hippocampal neurons; assay type: cell-based, mouse; settings: compared with nicotine responses and with varenicline responses on the PM
[17] = system: iNicSnFR3a and iNicSnFR3b in HeLa cells and neurons; assay type: cell-based
[18] = system: α4β2 nAChRs; settings: ref Turner et al., 2011; Marks et al., 2015; Govind et al., 2017; cited from earlier work
[19] = system: α4β2 nAChRs; settings: cited from earlier work
[20] = system: α7 nAChRs; settings: cited from earlier work
[21] = ref Coe et al., 2005, Mihalak et al., 2006

SMILES: c1cncc(OC[C@@H]2CCN2)c1 [A-85380]
- sensitivity of iNicSnFR3a and iNicSnFR3b to other α4β2 agonists [1]: less sensitive

SMILES: CC(=O)OCC[N+](C)(C)C [ACh, acetylcholine]
- binding to the purified protein [2]: bind to this protein
- fluorescence increases [3]: comparable fluorescence increases
- fluorescence increases [4]: only nicotine evoked fluorescence increases

SMILES: C[N+](C)(C)CC(=O)O [betaine]
- binding to the purified protein [2]: bind to this protein

SMILES: C[N+](C)(C)CCO [choline]
- EC50 for choline relative to nicotine ([1]; Fig. 2 C): more than fourfold greater
- binding to the purified protein [2]: bind to this protein

SMILES: CN1C(=O)CC[C@H]1c1cccnc1 [cotinine]
- ΔF ([1]; Fig. 2 C): near-zero ΔF values

SMILES: O=c1cccc2n1C[C@@H]1CNC[C@H]2C1 [cytisine]
- sensitivity of iNicSnFR3a and iNicSnFR3b to other α4β2 agonists [1]: less sensitive

SMILES: c1cnc2c(c1)O[C@H]1CCN3CC[C@@]1(C2)C3 [dianicline]
- sensitivity of iNicSnFR3a and iNicSnFR3b to other α4β2 agonists [1]: less sensitive

SMILES: CN1CCC[C@H]1c1cccnc1 [nicotine, (—)–Nicotine]
- decrease in EC50 as the pH is increased from 6.0 to 9.0 ([1]; Fig. 3 I): ~20 fold
- EC50 for nicotine relative to EC50 for N’MeNic ([1]; pH 6.0 to 9.0, Fig. 3 I): 1.25- to 2 fold
- ΔFmax/F0 ([1]; pH 7.5): 14.5
- ΔFmax/F0 ([1]; pH 9.0): 3.5
- koff-ext (extrapolation to zero [nicotine]) ([5]; 25°C, PBS): 2.0 s⁻¹
- Kd ([5]; read-out: equilibrium-binding constant Kd = koff/kon, stopped-flow): 29 µM
- Kd [6]: 10 ± 2.5 µM
- fluorescence increases [3]: comparable fluorescence increases
- fluorescence increases [4]: only nicotine evoked fluorescence increases
- [nicotine] in the ER versus the extracellular value [7]: within twofold; also recorded: less than twofold
- time for nicotine to leave the ER after removal from the extracellular solution [7]: ≤ 10 s
- EC50 [8]: 250 µM
- nicotine-induced ΔF [9]: no detectable nicotine-induced ΔF
- diffusion constant [10]: ~1 µm^2/ms
- time scale of complete response ([10]; cell in ROI 3, ∼150 µm from the pipette tip): ~10 s
- time of fluorescence increase ([10]; cell within 10 µm of the pipette tip): < 1 s
- maximum ΔF/F0 [11]: 3–4
- slope [ΔF/F0]/[nicotine] ([11]; [nicotine] ≤ 5 µM, Fig. 6 F inset): 0.087 µM⁻¹
- EC50 ([11]; read-out: [nicotine] giving half-ΔFmax/F0): ~20 µM
- [ΔF/F0]/[nicotine] [12]: 0.075 ± 0.019 µM⁻¹
- [ΔF/F0]/[nicotine] [13]: 0.063 ± 0.13 µM⁻¹
- pKa [14]: 7.5–8
- pKa ([14]; listed as Nicotine): 7.5–8.1
- logD7.4 [14]: −0.04
- half-time of metabolism ([15]; in humans, ref Benowitz et al., 1991): ~20 min
- peak [nicotine] in the plasma and brain of a smoker ([15]; ref Benowitz et al., 1991, Rollema et al., 2010): ~1 µM

SMILES: c1cnc2cc3c(cc2n1)[C@@H]1CNC[C@H]3C1 [varenicline]
- agonist character for iNicSnFR3 fluorescence [1]: highly potent full agonist
- varenicline EC50 relative to nicotine ([1]; purified iNicSnFR3a): approximately sixfold less
- inferred Kd relative to nicotine ([5]; stopped-flow): approximately threefold less
- Kd [6]: 3.5 µM
- growth and decay phases of the ER varenicline-induced fluorescence [16]: clearly slower
- time for varenicline to leave the ER after leaving the external solution ([7]; clinically relevant sub-µM concentrations): at most 60 s
- EC50 [17]: 1 to 4 µM
- pKa [14]: 9.5–10
- logD7.4 [14]: −1.27
- half-life ([15]; human plasma, ref Faessel et al., 2006): ~24 h
- effect of exposure on α4β2 nAChRs [18]: up-regulates
- agonist type ([19]; no reference printed): partial agonist
- potency relative to ACh [19, 21]: more potent than ACh
- agonist type ([20]; no reference printed): full agonist
- potency relative to ACh [20, 21]: more potent than ACh
